Results: PubChem BioAssay AID588736 (Vanderbilt Specialized Chemistry Center, 2011)
Active and inactive are the calls of the source.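 How the source made its calls: active means compound halving or more than doubling glutamate potency, or top glutamate response under 75% or over 125% of control; inactive means the rest.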

Target: Metabotropic glutamate receptor 1 (Rattus norvegicus) (UniProt P23385)
Experiment: mGlu1 agonist potency fold-shift by compound – calcium fluorescence, HEK293A cells, rat, selectivity assay for mGlu5 PAM project, profiling panel (AID 588736)
Details: glutamate CRC shift, at 10 µM; for Emax: measured here: glutamate Emax with compound; for Emin: measured here: glutamate Emin with compound, stronger effect = higher value
Outline: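 System: rat mGlu1 in HEK293A cells; control set: vehicle-treated glutamate curves as reference for maximal response; measured by: calcium fluorescence with Fluo4-AM dye, 1 µM final; times: compound added at 1.5 s, glutamate curve at 142 s; doses: test compound at a single 10 µM final, or vehicle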

Chain of Metabotropic glutamate receptor 1 (Rattus norvegicus) (P23385 whole entry, looked up): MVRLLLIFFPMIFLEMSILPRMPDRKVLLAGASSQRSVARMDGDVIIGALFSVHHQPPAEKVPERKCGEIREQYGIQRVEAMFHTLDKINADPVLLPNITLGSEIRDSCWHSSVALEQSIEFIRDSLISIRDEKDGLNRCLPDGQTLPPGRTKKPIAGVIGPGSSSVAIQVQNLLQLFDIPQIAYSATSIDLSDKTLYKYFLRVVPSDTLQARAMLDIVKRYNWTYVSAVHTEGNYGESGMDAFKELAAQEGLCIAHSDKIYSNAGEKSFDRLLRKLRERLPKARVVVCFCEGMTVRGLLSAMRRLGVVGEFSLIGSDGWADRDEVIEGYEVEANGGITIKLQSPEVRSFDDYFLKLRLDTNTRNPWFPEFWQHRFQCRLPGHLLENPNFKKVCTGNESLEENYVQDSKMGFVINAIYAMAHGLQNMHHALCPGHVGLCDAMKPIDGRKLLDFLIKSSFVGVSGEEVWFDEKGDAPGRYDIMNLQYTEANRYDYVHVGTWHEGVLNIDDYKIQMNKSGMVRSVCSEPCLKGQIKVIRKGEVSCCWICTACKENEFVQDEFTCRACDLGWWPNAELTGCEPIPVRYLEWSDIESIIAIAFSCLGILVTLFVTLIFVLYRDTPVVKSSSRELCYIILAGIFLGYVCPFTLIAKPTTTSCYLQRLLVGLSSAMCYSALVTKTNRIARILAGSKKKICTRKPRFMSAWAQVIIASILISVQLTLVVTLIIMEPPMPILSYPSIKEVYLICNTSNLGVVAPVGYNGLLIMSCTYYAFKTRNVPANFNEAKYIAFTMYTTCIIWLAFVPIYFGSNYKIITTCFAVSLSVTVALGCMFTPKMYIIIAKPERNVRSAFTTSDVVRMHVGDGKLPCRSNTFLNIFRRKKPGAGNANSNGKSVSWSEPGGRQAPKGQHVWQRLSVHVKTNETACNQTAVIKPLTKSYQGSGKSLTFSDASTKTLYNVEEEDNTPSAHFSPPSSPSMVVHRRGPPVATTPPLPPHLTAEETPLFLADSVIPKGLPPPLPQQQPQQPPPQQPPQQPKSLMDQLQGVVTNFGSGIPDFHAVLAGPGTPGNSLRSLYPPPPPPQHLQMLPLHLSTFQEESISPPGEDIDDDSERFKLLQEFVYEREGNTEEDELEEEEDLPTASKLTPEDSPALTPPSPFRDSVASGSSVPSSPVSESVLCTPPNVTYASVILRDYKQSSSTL

fold shift | Emax | Emin | SMILES
1.43 (inactive) | 94% | 1% | C[C@@H](NC(=O)c1ccc(C#Cc2cccc(F)c2)cn1)C(C)(C)O
0.93 (inactive) | 91% | 1% | CC1(NC(=O)c2ccc(C#Cc3cccc(F)c3)cn2)COC1
